Data published in ChEMBL document CHEMBL1154767, “Reversal agent and linker variants of reversed chloroquines: activities against Plasmodium falciparum” (J Med Chem, 2010).

Key:
[1] = system: Plasmodium falciparum; test: Antimalarial activity against chloroquine-sensitive Plasmodium falciparum D6 after 72 hrs by fluorescence based method; assay type: functional, organism-based; details: D6, 72 h
Procedure, shortened: (§1)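 Asynchronous parasite cultures diluted with uninfected erythrocytes in RPMI-1640 plus 0.5% Albumax II to 0.2% parasitemia, 2% hematocrit. Drugs diluted from 10 mM DMSO stock, final 0 to 10^-4 M, triplicate wells. After 72 h under standard culture conditions, read by SYBR Green I fluorescence (ex 497, em 520 nm). IC50 from nonlinear regression of fluorescence vs log[drug].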

[2] = system: Plasmodium falciparum; test: Antimalarial activity against chloroquine-resistant Plasmodium falciparum Dd2 after 72 hrs by fluorescence based method; assay type: functional, organism-based; details: Dd2, 72 h; procedure, shortened: as §1
[3] = Therapeutic index, ratio of IC50 for C57B1/6J mice (Mus musculus) splenic lymphocyte to IC50 for chloroquine-sensitive Plasmodium falciparum D6; details: read-out: TI
[4] = Therapeutic index, ratio of IC50 for C57B1/6J mice (Mus musculus) splenic lymphocyte to IC50 for chloroquine-resistant Plasmodium falciparum Dd2; details: read-out: TI

Row | SMILES | IC50 [1] | IC50 [2] | selectivity ratio [3] | selectivity ratio [4]
1 | Clc1ccc2c(NCCCNCCN(Cc3ccccc3)Cc3ccccc3)ccnc2c1 | 2 nM | 6 nM |  | 
2 | CN(CCCNc1ccnc2cc(Cl)ccc12)CCCN1c2ccccc2CCc2ccccc21 | 3 nM | 5 nM |  | 
3 | Clc1ccc2c(NCCCNCCN(c3ccccc3)c3ccccc3)ccnc2c1 | 26 nM | 27 nM |  | 
4 | Clc1ccc2c(NCCNCCCN(Cc3ccccc3)Cc3ccccc3)ccnc2c1 | 7 nM | 16 nM |  | 
5 | Clc1ccc2c(NCCNCCN(Cc3ccccc3)Cc3ccccc3)ccnc2c1 | 10 nM | 16 nM |  | 
6 | Clc1ccc2c(NCCN(CCN(Cc3ccccc3)Cc3ccccc3)CCN(Cc3ccccc3)Cc3ccccc3)ccnc2c1 | 2 nM | 5 nM |  | 
7 | O=C(CNCCNc1ccnc2cc(Cl)ccc12)N(Cc1ccccc1)Cc1ccccc1 | 14 nM | 16 nM |  | 
8 | O=C(CN1CCN(c2ccnc3cc(Cl)ccc23)CC1)N(c1ccccc1)c1ccccc1 | 49 nM | 101 nM |  | 
9 | Clc1ccc2c(N3CCN(CCN(Cc4ccccc4)Cc4ccccc4)CC3)ccnc2c1 | 52 nM | 115 nM |  | 
10 | Clc1ccc2c(NCCCNCCCCN(Cc3ccccc3)Cc3ccccc3)ccnc2c1 | 8 nM | 11 nM |  | 
11 | Clc1ccc2c(NCCCNCCCN(Cc3ccccc3)Cc3ccccc3)ccnc2c1 | 23 nM | 34 nM |  | 
12 | O=C(CN(CCNc1ccnc2cc(Cl)ccc12)CC(=O)N(c1ccccc1)c1ccccc1)N(c1ccccc1)c1ccccc1 | 30 nM | 52 nM |  | 
13 | O=C(CNCCNc1ccnc2cc(Cl)ccc12)N(c1ccccc1)c1ccccc1 | 5 nM | 13 nM | 12000 | 4800
